# Measured values gathered from unrelated publications.
# Protocols differ between the studies behind these lines.
# Target: Serine/threonine-protein kinase MRCK beta (CDC42BPB, Homo sapiens, UniProt Q9Y5S2)
Structure (SMILES),test,conditions,measurement,value
CC/C(=N\NC(=O)NCc1cccc(O)c1)c1ccc(O)c(C)c1O,"enzyme activity, inhibitor",0.1 µM,inhibition,84.3%
CC(C)(C)c1nc2c(s1)c1nc(N)ncc1c1ccc(NS(=O)(=O)c3c(F)cccc3F)c(F)c12,"enzyme activity, inhibitor, radiometric",1 µM,remaining activity,100%
CCc1ccccc1C(=O)Nc1n[nH]c2c(C)c(F)c(C3C(C#N)=C(C)N(C)C(C)=C3C#N)cc12,"cell-free assay, competition with immobilised ligand",1 µM,remaining binding,100%
CCCOc1ccc(OC)c(F)c1C(=O)c1ccc(C(=O)N[C@@H]2CNC[C@H]2NC(=O)c2ccc3[nH]ncc3c2)cc1,"enzyme activity, inhibitor",0.1 µM,remaining activity,34%
CN([C@@H]1CCc2c(CC(=O)O)c3cc(S(C)(=O)=O)ccc3n2C1)S(=O)(=O)c1ccc(F)cc1,"cell-free assay, competition with immobilised ligand",1 µM,remaining binding,100%
CNC(=O)c1cc(Oc2ccc(NC(=O)Nc3ccc(Cl)c(C(F)(F)F)c3)cc2)ccn1,"enzyme activity, inhibitor",0.3 µM,inhibition,12%
CNCc1ccccc1-c1csc([C@H](C)Nc2nc(C)nc3cc(OC)c(OC)cc23)c1,"cell-free assay, competition with immobilised ligand",1 µM,remaining binding,100%
CCCS(=O)(=O)Nc1ccc(F)c(C(=O)c2c[nH]c3ncc(-c4ccc(Cl)cc4)cc23)c1F,"enzyme activity, inhibitor",1 µM,inhibition,< 10%
O=C(Nc1cccnn1)N1CCC(=Cc2cccc(Oc3ccc(C(F)(F)F)cn3)c2)CC1,"cell-free assay, competition with immobilised ligand",1 µM,remaining binding,100%
Cc1ccc(C(=O)Nc2ccc(CN3CCN(C)CC3)c(C(F)(F)F)c2)cc1C#Cc1cnc2cccnn12,"enzyme activity, inhibitor",23.5 nM,remaining activity,95%
COc1cc2ncnc(Nc3ccc(Oc4ccccc4)cc3C)c2cc1OC,"enzyme activity, inhibitor",1 µM,inhibition,-5%
O=c1c2ccccc2[nH]c(=S)n1CCN1CCC(=C(c2ccc(F)cc2)c2ccc(F)cc2)CC1,"enzyme activity, inhibitor",0.5 µM,remaining activity,106%
COc1cccc2c(NCc3ccccc3)nc(-n3c(N)nc4ccccc43)nc12,"target engagement in cells, inhibitor, chemoproteomics",20 mM,inhibition,-1.3%
O=C1c2ccccc2-c2n[nH]c3cccc1c23,"enzyme activity, inhibitor",0.5 µM,activity vs control,97.2%
CN1CCN(c2cnc3c(C4CCN(C(=O)c5ccc(OC(F)(F)F)cc5N)CC4)ncnc3c2)CC1,"cell-free assay, competition with immobilised ligand",1 µM,remaining binding,100%
COc1cc(Cl)c(C(=O)N[C@@H](CN[C@H]2CC[C@@H](N)CC2)Cc2ccc(C#N)cc2)cc1-c1ccc(CN[C@H](C)c2ccc(C)cc2)o1,"enzyme activity, inhibitor",1 µM,remaining activity,100%
Cc1ccc(Nc2nccc(N(C)c3ccc4c(C)n(C)nc4c3)n2)cc1S(N)(=O)=O,"enzyme activity, inhibitor",10 µM,inhibition,11%
Cc1cc(NC(=O)c2cccc3cc(-c4cccc5[nH]nc(N)c45)ccc23)ccc1F,"enzyme activity, inhibitor",0.1 µM,activity vs control,100%
